From PubChem BioAssay
Hits are enriched below; roughly 3.5% of the tested compounds scored in any of these assays.
FLuc act counter: firefly luciferase counter-screen for stimulation assays; ATPlite luciferase biochemical, luminescence, 10 min; 0 = ATP-free wells, 1 = DMSO control; activation factor at 10 µM; 200,000 tested, under 10 active;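 active means luciferase activation factor, scaled between plate controls, of at least 2 with compound at 10 µM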
Target sequence (P08659 whole entry, looked up): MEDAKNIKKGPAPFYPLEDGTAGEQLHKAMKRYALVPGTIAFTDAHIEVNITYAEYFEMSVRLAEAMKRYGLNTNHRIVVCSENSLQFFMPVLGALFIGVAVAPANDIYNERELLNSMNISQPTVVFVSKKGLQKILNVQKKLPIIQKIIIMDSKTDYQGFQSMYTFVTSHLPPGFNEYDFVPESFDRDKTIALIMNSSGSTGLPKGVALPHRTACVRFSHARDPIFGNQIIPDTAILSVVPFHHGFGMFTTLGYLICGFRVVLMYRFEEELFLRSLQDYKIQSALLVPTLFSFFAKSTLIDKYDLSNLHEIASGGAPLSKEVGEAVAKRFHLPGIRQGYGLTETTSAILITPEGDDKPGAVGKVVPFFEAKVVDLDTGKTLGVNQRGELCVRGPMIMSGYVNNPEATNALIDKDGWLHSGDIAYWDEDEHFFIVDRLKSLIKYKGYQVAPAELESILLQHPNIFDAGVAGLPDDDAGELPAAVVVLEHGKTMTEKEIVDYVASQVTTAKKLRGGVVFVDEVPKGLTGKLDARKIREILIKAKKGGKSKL
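Material: luciferase plus luciferin reagent, cell-free. Medium: PBS buffer for ATP. Also added: ATP substrate, dispensed from a 10.24 µM working solution in PBS. Doses: test compounds dosed from 2 mM stocks in 100% DMSO. Incubation: 10 min post-reagent at room temperature. Technique: light output (luminescence). Read-out basis: luminescence gain marking luciferase activators.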
APP 5'UTR act: APP 5'UTR luciferase reporter activation; activation, % at 2 µM; SH-SY5Y APP 5'UTR luciferase reporter, luminescence; zero percent = DMSO vehicle wells; actives 1% (n = 190,000);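 active means activation above a set limit, based on mean plus 3 SD of controls, cut at about 140% in these data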
NF-kB expr up: compounds increasing NF-kB expression in human neuronal cells. NF-kB reporter expression; stronger effect = higher value. fold change at 12.5 µM. actives 1.6% (n = 190,000); in the data active means fold change above about 3.3
FLuc inhib CS: Photinus pyralis luciferase inhibition counter-screen | P08659 | inhibition, % at 10 µM | actives 1.5% (n = 200,000) | ATPLite firefly luciferase biochemical luminescence, 10 min;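 active means inhibition above about 50% when tested at 10 µM, limit read from the data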
STAT1 act: STAT1 signaling activation. NIH 3T3 STAT1-luciferase reporter, IFN-gamma, luminescence; 100% = IFN-gamma alone, no compound. actives 2.6% (n = 200,000). activation (% of control), % at 5.5 µM;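 active means activation above the screen-wide mean activation plus 3 SD, cut at about 130% in these data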;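 further: raw ratio to IFN-gamma control signal so 100% means no change and 0% no light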
Pf gamet viab: kills late stage P. falciparum gametocytes; P. falciparum stage V gametocytes, ATP luminescence, 24 h; inhibition, % at 10.9 µM; actives 0.065% (n = 150,000); AID 743093;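 active means inhibition above the mean plus 3 SD of compounds within the control limits, set per campaign, cut at about 38% in these data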;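 further: 0% = DMSO wells and 100% = medium only without gametocytes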
The depositor's hits bear a star; nt = no result shown.

SMILES | FLuc act counter | APP 5'UTR act | NF-kB expr up | FLuc inhib CS | STAT1 act | Pf gamet viab
COc1cccc([C@@H]2Oc3ccc(OC)cc3C(=O)[C@H]2O)c1 | 1 | 146* | 5.7* | -4 | 98 | nt
CCOc1ccc2nc(NC(=O)COC)sc2c1 | 0.7 | 140* | 4.9* | 31 | 138* | -8
O=C(CC(=O)c1cc(Cl)ccc1O)c1ccccc1 | 1 | 58 | 2 | -1 | 131* | nt
Cc1ccsc1/C=N/NC(=O)c1c[nH]c2ccccc12 | 0.8 | 70 | 2.5 | 22 | 126 | nt
O=C(Cc1ccsc1)Nc1ccc(S(=O)(=O)C(F)F)cc1 | 0.9 | 1 | 0.95 | 6 | 116 | -6
COc1ccc(C(=O)CSc2nnc(CNc3nc(-c4ccccc4)cs3)n2C)cc1 | 1.1 | 0 | 0.78 | -6 | 101 | 8
CCOC(=O)N1CCN(C(=O)c2ccc3c(c2)sc2nc(-c4ccccc4)cn23)CC1 | 1 | 82 | 0.44 | 3 | 145* | nt
Cc1cc(-c2ccccc2)n[nH]1 | 1 | 15 | 1.1 | 2 | 107 | 12
O=C(NCc1ccco1)c1cc(-c2cccs2)on1 | 0.8 | 35 | 5.2* | 19 | 130* | 12
O=C(N/N=C/c1ccccn1)c1cc([N+](=O)[O-])cc([N+](=O)[O-])c1 | 1 | -5 | 0.8 | -2 | 129* | nt
NNC(=O)CN1C(c2ccccc2Br)=Nc2ccc(Br)cc2C1c1ccccc1 (stereo unspecified) | 1 | 19 | 0.64 | -1 | 107 | -6
Cc1ccc(C(=O)/C=C/c2ccc(Br)cc2)o1 | 0.7 | 8 | 2.1 | 35 | 109 | 16
Cc1cccc(NC(=S)NNC(=O)c2csc(C(C)C)c2)c1 | 0.5 | 131 | 2.4 | 54* | 124 | 0
N=C1c2ccccc2CN1NC(=O)CC12CC3CC(CC(C3)C1)C2 | 1 | -6 | 1.6 | 3 | 102 | 0
CCNC(=O)COc1ccc(Br)cc1Cl | 0.9 | 15 | 1.7 | 9 | 118 | nt
COc1ccc(-c2nc(-c3ccccn3)no2)cc1 | 0 | -46 | 0.24 | 98* | 10 | 23
O=C(CCCOc1ccccc1)N1CCN(c2ccccc2)CC1 | 1 | 24 | 2 | -3 | 131* | -4
O=[N+]([O-])c1cc(-c2n[nH]c(-c3ccccc3)n2)cc([N+](=O)[O-])c1 | 1 | -3 | 1.1 | -5 | 105 | -16
Cc1csc2ncc(C(=O)Nc3ccccc3Cl)c(=O)n12 | 1 | 54 | 2 | -4 | 131* | nt
COc1ccc(C(=O)N/N=C/c2sc3ccccc3c2O)cc1 | 0.6 | -51 | 2.4 | 35 | 88 | nt
Cc1ccsc1/C=C/c1ccc2ccccc2n1 | 0.6 | 177* | 5* | 39 | 86 | nt
O=C(Cn1cc(CNC(=O)C2CCCCC2)nn1)Nc1cc(C(F)(F)F)ccc1Cl | nt | nt | nt | nt | nt | 27
Cc1ccccc1-c1nc(-c2cccnc2)no1 | 0.8 | 76 | 3.7* | 21 | 139* | -5
Cc1nc(N)sc1N=Nc1ccc(F)cc1 | 0.9 | 60 | 1.2 | 9 | 136* | nt
CC(=O)NC(=S)Nc1sc2c(c1C(N)=O)CCC(C)C2 (stereo unspecified) | 0.6 | 65 | 3.5* | 38 | 132* | -6
SMILES | FLuc act counter | APP 5'UTR act | NF-kB expr up | FLuc inhib CS | STAT1 act | Pf gamet viab
O=C(COc1ccc(Cl)cc1)NCc1nnc(SCC(=O)Nc2ccccc2F)o1 | 1.1 | -4 | 1.2 | -6 | 97 | 6
Cc1[nH]nc(Nc2ccc(O)cc2)c1[N+](=O)[O-] | 1 | 26 | 1.2 | -3 | 106 | -7
Cc1ccc(/C=C/c2nnc(-c3ccccc3)o2)cc1 | 0.7 | 16 | 2.3 | 26 | 106 | nt
CCOC(=O)C1CCCN(Cc2nc(N)nc(Nc3ccc(Cl)cc3)n2)C1 (stereo unspecified) | 1.1 | 1 | 0.54 | -10 | 100 | -8
CC(C)Cc1cc(C(=O)NCc2cccs2)no1 | 0.9 | 60 | 3.1 | 5 | 134* | nt
CC(C)c1ccc(C(=O)NN2C(=O)C3CCCCC3C2=O)cc1 (stereo unspecified) | 0.2 | 55 | 1.6 | 80* | 144* | 0
O=C(Nc1nccs1)c1ccc(-c2cccc([N+](=O)[O-])c2)o1 | 0.8 | 59 | 1.4 | 20 | 143* | 4
CCCOC(=O)c1ccc(NC(=O)c2ccoc2C)cc1 | 0.9 | 115 | 3.5* | 9 | 141* | nt
CCOC(=O)c1sc(NC(=O)c2ccc(CC)s2)nc1C | 0.9 | 29 | 2.3 | 12 | 126 | -10
O=C(NCc1ccc(F)cc1)c1cnn2ccccc12 | 0.8 | 55 | 2.4 | 17 | 132* | nt
O=C(Nc1ccc(C#Cc2ccccc2)cc1)C1CC1 | 1 | 110 | 3.9* | 0 | 196* | -2
C#CCOCCOCCOCCNc1nc(N2CCN(C(=O)[C@H](CC(N)=O)n3cc(C(N)[C@H](C)CC)nn3)CC2)nc(N2CCN(C(=O)[C@H](CC(N)=O)n3cc(C(N)[C@@H](C)CC)nn3)CC2)n1 (stereo partly specified) | nt | nt | nt | nt | nt | -39
COc1c(/C=N/NC(=O)c2ccccc2O)c(CCN(C)C(C)=O)cc2c1OCO2 | 0.2 | 19 | 1.1 | 85* | 101 | -15
Cc1cc(/C=N\NC(=O)CC(=O)NC2CCCCC2)c(C)n1-c1ccc(Cl)c(Cl)c1 | 1.1 | 9 | 0.96 | -8 | 105 | nt
CSc1nsc(SCC(=O)NCc2ccc(C)cc2)n1 | nt | nt | nt | nt | nt | 1
CC(C)c1cc(C(=O)Nc2cccc(Cl)c2)no1 | 0.7 | 187* | 11* | 26 | 124 | nt
Cc1cc(C)nc(-n2nc(C)c3c(C(F)(F)F)cc(=O)[nH]c32)n1 | 1 | 4 | 1.2 | -1 | 97 | nt
CCC(=O)c1ccc(OCC(O)Cn2nnc3ccccc32)cc1 (stereo unspecified) | 1 | 20 | 1.4 | 2 | 104 | -33
O=C(O)c1ccccc1C(=O)N1CCN(c2cccc(Cl)c2)CC1 | 1 | 4 | 1.1 | -5 | 89 | nt
O=C(O)c1cccc(N/N=C/C2=C(Cl)c3cc(Cl)ccc3SC2)c1 | 1 | 195* | 5.2* | 3 | 126 | -5
O=C1CC(N2CCSCC2)C(=O)N1c1ccc(Br)cc1 (stereo unspecified) | nt | nt | nt | nt | nt | 7
COc1ccc(-c2ccc(-c3nnn(CC(C)=O)n3)cc2)cc1 | 0.8 | 87 | 2.2 | 17 | 133* | -22
O=C(Nc1ccccc1)Nc1ccccn1 | 0.9 | 39 | 1.8 | 12 | 119 | -12
CCn1ccc(C(=O)Nc2c(C)nn(Cc3c(F)c(F)c(F)c(F)c3F)c2C)n1 | 1.1 | -1 | 1.2 | -7 | 103 | nt
O=Nc1ccc(NOC(=O)c2ccccc2)cc1 | 0.1 | -15 | 1.4 | 90* | 113 | 0
COc1ccc2nc(/N=C\N(C)C)sc2c1 | 0.8 | 12 | 1.6 | 16 | 112 | -37
CNc1cc([N+](=O)[O-])ccc1N/C=C/C(=O)c1cccs1 | 1 | 3 | 0.47 | -4 | 105 | 4
O=C(c1ccc(N2CCN(S(=O)(=O)c3ccccc3)CC2)c([N+](=O)[O-])c1)N1CCOCC1 | 1.1 | -10 | 0.75 | -8 | 99 | 15
Cc1cc(C(=O)CN2CCC(C)CC2)c(C)n1-c1ccccc1F | 0.7 | 132 | 0.31 | 30 | 135* | nt
